Laboratory results as given in paper PMC8281356 (Chemical biology & drug design, 2021).

Key:
human recombinant COX-2 = molecular target: T1, human recombinant COX-2 (Homo sapiens, UniProt P35354); assay: COX fluorescent inhibitor screening kit; type: biochemical
T1 sequence (P35354 18-604): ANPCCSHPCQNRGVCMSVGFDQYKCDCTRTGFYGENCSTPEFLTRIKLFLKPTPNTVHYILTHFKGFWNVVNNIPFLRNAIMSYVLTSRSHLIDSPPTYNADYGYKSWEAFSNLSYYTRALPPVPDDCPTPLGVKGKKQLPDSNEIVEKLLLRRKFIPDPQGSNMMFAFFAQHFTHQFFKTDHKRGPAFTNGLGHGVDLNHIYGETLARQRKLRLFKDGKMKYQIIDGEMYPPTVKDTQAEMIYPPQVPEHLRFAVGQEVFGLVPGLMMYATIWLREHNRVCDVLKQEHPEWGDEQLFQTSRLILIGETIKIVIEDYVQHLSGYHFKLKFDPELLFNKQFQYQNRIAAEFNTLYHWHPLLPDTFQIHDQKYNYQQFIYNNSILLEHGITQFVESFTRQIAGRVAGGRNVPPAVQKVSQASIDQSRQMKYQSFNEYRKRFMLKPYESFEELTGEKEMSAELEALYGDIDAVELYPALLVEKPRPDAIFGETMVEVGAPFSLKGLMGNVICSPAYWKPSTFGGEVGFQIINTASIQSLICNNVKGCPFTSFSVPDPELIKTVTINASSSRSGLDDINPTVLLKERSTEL
Summary of the method: (§1)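 Ovine COX-1 or human recombinant COX-2 with heme and ADHP in 100 mM Tris-HCl, pH 8.0. Test compound from 10 mM DMSO stock, final 2.5–100 μM. Arachidonic acid starts the reaction, 2 min at room temperature. Resorufin read at ex 535/em 590 nm. Percent inhibition vs no-inhibitor control; IC50 from concentration–inhibition curve, triplicate determinations.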

ovine COX-1 = molecular target: T2, ovine COX-1 (Ovis aries, UniProt P05979); assay: COX fluorescent inhibitor screening kit; type: biochemical
T2 sequence (P05979 25-600): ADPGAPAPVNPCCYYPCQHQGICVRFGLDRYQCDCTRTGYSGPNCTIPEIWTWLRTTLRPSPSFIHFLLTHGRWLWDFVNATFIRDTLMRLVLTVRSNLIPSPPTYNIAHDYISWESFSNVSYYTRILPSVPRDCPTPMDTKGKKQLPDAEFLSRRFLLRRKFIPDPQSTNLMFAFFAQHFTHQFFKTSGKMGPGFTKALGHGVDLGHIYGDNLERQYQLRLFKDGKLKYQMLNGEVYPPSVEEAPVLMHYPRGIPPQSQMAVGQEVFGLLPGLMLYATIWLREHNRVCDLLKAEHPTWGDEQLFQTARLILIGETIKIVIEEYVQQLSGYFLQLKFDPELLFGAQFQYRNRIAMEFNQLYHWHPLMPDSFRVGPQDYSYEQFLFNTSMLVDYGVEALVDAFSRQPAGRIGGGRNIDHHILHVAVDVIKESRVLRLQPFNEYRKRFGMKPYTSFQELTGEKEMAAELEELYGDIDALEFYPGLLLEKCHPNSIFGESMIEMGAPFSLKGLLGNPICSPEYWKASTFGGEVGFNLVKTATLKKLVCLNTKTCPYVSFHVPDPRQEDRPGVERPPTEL
Summary of the method: as §1

SMILES	IC50 (human recombinant COX-2)	IC50 (ovine COX-1)
CC(=O)OC[C@H]1O[C@@H](OC(C)=O)[C@H](NC(=O)Cc2ccccc2Nc2c(Cl)cccc2Cl)[C@@H](OC(C)=O)[C@@H]1OC(C)=O [compound 3]	< 2.5 µM	25.5 µM
COc1ccc2c(c1)c(CC(=O)N[C@H]1[C@H](OC(C)=O)O[C@H](COC(C)=O)[C@@H](OC(C)=O)[C@@H]1OC(C)=O)c(C)n2C(=O)c1ccc(Cl)cc1 [compound 4]	33.6 µM	24.9 µM
CC(=O)OC[C@H]1O[C@@H](OC(C)=O)[C@H](NC(=O)c2ccccc2Nc2cccc(C)c2C)[C@@H](OC(C)=O)[C@@H]1OC(C)=O [compound 5, 1,3,4,6-Tetra-O-acetyl-2-deoxy-2-(2-((2,3-dimethylphenyl)amino)benzamido)-β-D-glucopyranose]	> 100 µM	< 2.5 µM
